The values below come from ChEMBL document CHEMBL4616594, “Virtual screening identification and chemical optimization of substituted 2-arylbenzimidazoles as new non-zinc-binding MMP-2 inhibitors” (Bioorg Med Chem, 2020).

For orientation: IC50 means the concentration needed to halve the response being measured.

One test has as its target Neutrophil collagenase (Homo sapiens, UniProt P22894). The test can be described thus: Inhibition of recombinant human MMP8 catalytic domain (Phe99 to Gln269 residues) expressed in Escherichia coli cells using Mca-Pro-Leu-Gly-Leu-Dpa-Ala-Arg-NH2/TQ3-GABA-Pro-Cha-Abu-Smc-His-Ala-Dab(6'-TAMRA)-Ala-Lys-NH2 as fluorogenic substrate preincubated for 15 mins followed by substrate addition measured after 2 to 4 hrs by fluorometric assay. An outline of the steps:
(§1)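 Commercial catalytic domain in Tris·HCl 50 mM pH 7.5, NaCl 150 mM, CaCl₂ 1 mM, ZnCl₂ 1 µM, 0.05% Brij-35, 1% DMSO. Inhibitor was tested at six concentrations (1 nM–100 µM), diluted from 10 mM DMSO stocks, and pre-incubated with enzyme for 15 min at room temperature. OmniMMP substrate (2.5 µM final) or OmniMMP RED substrate (1 µM final) was then added and incubated 2–4 h at 37°C. Fluorescence read at ex 340/em 405 or ex 545/em 572. Percent inhibition calculated versus no-inhibitor wells. Run in triplicate; IC50 given as mean ± SEM of ≥2 independent experiments.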

The target of a further test is Collagenase 3 (Homo sapiens, UniProt P45452). The test can be described thus: Inhibition of recombinant human MMP13 catalytic domain (Tyr104 to Asn274 residues) expressed in Escherichia coli cells using Mca-Pro-Leu-Gly-Leu-Dpa-Ala-Arg-NH2/TQ3-GABA-Pro-Cha-Abu-Smc-His-Ala-Dab(6'-TAMRA)-Ala-Lys-NH2 as fluorogenic substrate preincubated for 15 mins followed by substrate addition measured after 2 to 4 hrs by fluorometric assay.

Test [1] deals with Matrix metalloproteinase-9 (Homo sapiens, UniProt P14780). The test can be described thus: Inhibition of recombinant human MMP9 catalytic domain (Phe107 to Pro449 residues) expressed in Escherichia coli cells using Mca-Pro-Leu-Gly-Leu-Dpa-Ala-Arg-NH2/TQ3-GABA-Pro-Cha-Abu-Smc-His-Ala-Dab(6'-TAMRA)-Ala-Lys-NH2 as fluorogenic substrate preincubated for 15 mins followed by substrate addition measured after 2 to 4 hrs by fluorometric assay. An outline of the steps: as §1
Matrix metalloproteinase-9, sequence (P14780 whole entry, the tested form may be a part): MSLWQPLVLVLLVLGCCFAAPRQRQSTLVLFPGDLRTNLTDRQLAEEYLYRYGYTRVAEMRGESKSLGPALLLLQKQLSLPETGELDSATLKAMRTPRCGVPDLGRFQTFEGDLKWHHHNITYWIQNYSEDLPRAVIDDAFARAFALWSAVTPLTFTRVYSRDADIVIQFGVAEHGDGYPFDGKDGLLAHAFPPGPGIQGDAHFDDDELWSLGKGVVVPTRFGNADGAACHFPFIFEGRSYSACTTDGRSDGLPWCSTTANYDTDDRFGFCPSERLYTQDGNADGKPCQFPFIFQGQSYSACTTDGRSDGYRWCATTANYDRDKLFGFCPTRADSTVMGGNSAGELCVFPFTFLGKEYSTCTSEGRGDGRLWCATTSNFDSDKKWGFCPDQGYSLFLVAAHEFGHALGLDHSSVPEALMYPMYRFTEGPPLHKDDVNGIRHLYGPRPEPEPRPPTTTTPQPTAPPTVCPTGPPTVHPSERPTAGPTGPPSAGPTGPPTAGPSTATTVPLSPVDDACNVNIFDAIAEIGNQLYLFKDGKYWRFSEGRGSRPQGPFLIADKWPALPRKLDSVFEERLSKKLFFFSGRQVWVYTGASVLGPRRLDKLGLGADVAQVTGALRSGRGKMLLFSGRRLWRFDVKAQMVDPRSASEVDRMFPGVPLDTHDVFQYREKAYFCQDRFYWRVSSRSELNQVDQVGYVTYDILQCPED

Test [2] concerns the target 72 kDa type IV collagenase (Homo sapiens, UniProt P08253). In words: Inhibition of recombinant human MMP2 catalytic domain (Tyr110 to Asp452 residues) expressed in yeast cells using Mca-Pro-Leu-Gly-Leu-Dpa-Ala-Arg-NH2/TQ3-GABA-Pro-Cha-Abu-Smc-His-Ala-Dab(6'-TAMRA)-Ala-Lys-NH2 as fluorogenic substrate preincubated for 15 mins followed by substrate addition measured after 2 to 4 hrs by fluorometric analysis. Type of test: biochemical. The procedure, abridged: as §1

72 kDa type IV collagenase, sequence (P08253 whole entry, the tested form may be a part): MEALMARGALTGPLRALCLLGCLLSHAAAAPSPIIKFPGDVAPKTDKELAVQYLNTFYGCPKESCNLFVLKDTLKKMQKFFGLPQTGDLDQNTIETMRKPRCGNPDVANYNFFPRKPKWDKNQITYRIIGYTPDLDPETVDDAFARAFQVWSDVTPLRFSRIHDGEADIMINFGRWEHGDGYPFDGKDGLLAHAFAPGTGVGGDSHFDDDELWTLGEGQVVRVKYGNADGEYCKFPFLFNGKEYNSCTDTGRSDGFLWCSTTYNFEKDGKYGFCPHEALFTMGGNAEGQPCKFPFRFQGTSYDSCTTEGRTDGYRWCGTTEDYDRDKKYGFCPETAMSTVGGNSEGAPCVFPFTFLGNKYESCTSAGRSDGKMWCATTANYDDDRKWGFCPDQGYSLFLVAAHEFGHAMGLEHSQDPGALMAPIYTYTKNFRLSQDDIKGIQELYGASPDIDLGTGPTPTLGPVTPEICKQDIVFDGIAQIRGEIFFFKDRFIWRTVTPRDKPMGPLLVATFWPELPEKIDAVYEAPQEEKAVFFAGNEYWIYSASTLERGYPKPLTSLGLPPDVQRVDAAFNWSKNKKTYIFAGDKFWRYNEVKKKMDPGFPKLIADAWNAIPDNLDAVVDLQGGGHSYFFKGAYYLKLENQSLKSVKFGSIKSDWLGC
Neutrophil collagenase, sequence (P22894 whole entry, the tested form may be a part): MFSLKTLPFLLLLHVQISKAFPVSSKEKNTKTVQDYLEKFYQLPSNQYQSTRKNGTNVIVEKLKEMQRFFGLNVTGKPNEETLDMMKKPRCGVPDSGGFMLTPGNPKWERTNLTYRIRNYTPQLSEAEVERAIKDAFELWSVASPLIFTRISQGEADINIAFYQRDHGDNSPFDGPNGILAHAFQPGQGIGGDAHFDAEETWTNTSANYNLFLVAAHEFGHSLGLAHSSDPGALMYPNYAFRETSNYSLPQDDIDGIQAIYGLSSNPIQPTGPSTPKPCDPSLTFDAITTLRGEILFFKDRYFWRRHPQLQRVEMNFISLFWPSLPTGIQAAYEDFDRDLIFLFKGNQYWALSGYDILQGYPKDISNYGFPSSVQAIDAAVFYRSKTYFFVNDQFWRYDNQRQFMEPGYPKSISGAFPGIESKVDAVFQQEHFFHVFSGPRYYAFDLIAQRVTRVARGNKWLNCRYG

`O=S(=O)(Nc1cccc(-c2nc3ccccc3[nH]2)c1)c1ccccc1`: the IC50 at Neutrophil collagenase stood at 43.2 µM; at Collagenase 3 it was 94 µM; in test [1], 36 µM; in test [2], 65.4 µM.

With `O=[N+]([O-])c1ccc(-c2nc3cc([N+](=O)[O-])ccc3[nH]2)cc1`, the IC50 was 25 µM on Neutrophil collagenase, 12 µM at Collagenase 3, 23.3 µM in test [1] and 4.2 µM in test [2].

For the compound `O=[N+]([O-])c1ccc(-c2nc3ccccc3o2)cc1`, the IC50 turned out to be 46 µM at Neutrophil collagenase, 7.3 µM on Collagenase 3, 36 µM in test [1] and 5.8 µM in test [2].

As for `O=C(Nc1cccc(-c2nc3ccccc3[nH]2)c1)c1ccccc1`, the IC50 on Neutrophil collagenase was found to be 46 µM; at Collagenase 3 it was 35 µM; in test [1], 57 µM; in test [2], 11.9 µM.

Take `O=C(Nc1ccc(-c2nc3ccccc3s2)cc1)c1ccccc1`: the IC50 amounted to 38 µM at Neutrophil collagenase, 21 µM at Collagenase 3, 42 µM in test [1] and 16.4 µM in test [2].

Take `O=C(Nc1ccc(-c2nc3ccccc3[nH]2)cc1)c1ccccc1`: the IC50 was 28 µM on Neutrophil collagenase, 7.5 µM at Collagenase 3, 16 µM in test [1] and 6.5 µM in test [2].

In the case of `O=C(CCc1ccccc1)Nc1cccc(-c2nc3ccccc3[nH]2)c1`, the IC50 was 41.9 µM at Neutrophil collagenase, more than 100 µM at Collagenase 3, 68 µM in test [1] and 87 µM in test [2].

In the case of `Cc1ccc2nc(-c3cccc(NC(=O)CCc4ccccc4)c3)[nH]c2c1`, the IC50 at Neutrophil collagenase was 32 µM; at Collagenase 3, more than 100 µM; in test [1], 26.6 µM; in test [2], 31 µM.

Turning to `O=C(CCc1ccccc1)Nc1cccc(-c2nc3ccc(Br)cc3[nH]2)c1`, the IC50 at Neutrophil collagenase stood at 12.5 µM; on Collagenase 3 it was 73 µM; in test [1], 14.5 µM; in test [2], 16 µM.

For the compound `O=C(CCCc1ccccc1)Nc1ccc(-c2nc3ccccc3[nH]2)cc1`, the IC50 at Neutrophil collagenase was more than 100 µM; at Collagenase 3, 50 µM; in test [1] it was more than 100 µM; in test [2], 96 µM.

With `O=C(Nc1ccc(-c2nc3ccc(Br)cc3[nH]2)cc1)c1ccc([N+](=O)[O-])cc1`, the IC50 came to 7.9 µM at Neutrophil collagenase, 3.9 µM at Collagenase 3, 6.4 µM in test [1] and 3.1 µM in test [2].

In the case of `O=[N+]([O-])c1ccc(-c2nc3ccc(Br)cc3[nH]2)cc1`, the IC50 on Neutrophil collagenase came out at 10 µM; at Collagenase 3, 10.5 µM; in test [1], 10 µM; in test [2], 8.8 µM.

For `COC(=O)c1ccc(-c2nc3ccc(Br)cc3[nH]2)cc1`, the half-maximal inhibitory concentration (IC50) at Neutrophil collagenase is 26.3 µM; at Collagenase 3, 19 µM; in test [1], 20.7 µM; in test [2] it was 9 µM.

For the compound `Cc1ccc2nc(-c3cccc(C(=O)NCCc4ccccc4)c3)[nH]c2c1`, the half-inhibitory concentration (IC50) on Neutrophil collagenase is 40 µM; at Collagenase 3, more than 100 µM; in test [1] it was 37.7 µM; in test [2], 45 µM.

With `Cc1ccc2nc(-c3ccc(NC(=O)c4ccccc4)cc3)[nH]c2c1`, the IC50 on Neutrophil collagenase is 45.3 µM; at Collagenase 3, 6.5 µM; in test [1], 28.4 µM; in test [2], 8.6 µM.

In the case of `O=C(CCc1ccccc1)Nc1ccc(-c2nc3ccc(Br)cc3[nH]2)cc1`, the IC50 at Neutrophil collagenase was 8 µM; at Collagenase 3, 6.5 µM; in test [1], 11.5 µM; in test [2], 7 µM.

`COc1ccc(/C=C/C(=O)Nc2cccc(-c3nc4ccccc4[nH]3)c2)cc1`: the half-inhibitory concentration (IC50) on Neutrophil collagenase is more than 100 µM; on Collagenase 3, 52 µM; in test [1], more than 100 µM; in test [2], 48 µM.

For the compound `Cc1cccc2nc(-c3cccc(NC(=O)CCc4ccccc4)c3)[nH]c12`, the IC50 is 29 µM at Neutrophil collagenase, more than 100 µM at Collagenase 3, 60 µM in test [1] and 64 µM in test [2].

On to `Cc1ccc2nc(-c3ccc(NC(=O)c4cccc([N+](=O)[O-])c4)cc3)[nH]c2c1`, for which the IC50 was found to be 20.9 µM on Neutrophil collagenase, 2.2 µM on Collagenase 3, 14.5 µM in test [1] and 3.9 µM in test [2].

In the case of `O=C(CCCc1ccccc1)Nc1ccc(-c2nc3ccc(Br)cc3[nH]2)cc1`, the IC50 on Neutrophil collagenase was found to be 67 µM; on Collagenase 3, 22.2 µM; in test [1], 58 µM; in test [2], 31 µM.

Turning to `O=C(CCCc1ccccc1)Nc1cccc(-c2nc3ccccc3[nH]2)c1`, the IC50 turned out to be 34.6 µM at Neutrophil collagenase, 81.2 µM on Collagenase 3, 43 µM in test [1] and 47 µM in test [2].

Consider `O=C(Nc1ccc(-c2nc3ccc(Br)cc3[nH]2)cc1)c1ccccc1`, for which the IC50 on Neutrophil collagenase came out at 50 µM; on Collagenase 3, 3.9 µM; in test [1], 32 µM; in test [2] it was 6.42 µM.

For the compound `Cc1ccc2nc(-c3ccc(NC(=O)CCc4ccccc4)cc3)[nH]c2c1`, the IC50 on Neutrophil collagenase stood at 77 µM; at Collagenase 3, 17.9 µM; in test [1] it was 60 µM; in test [2] it was 25.3 µM.

For `Cc1ccc2nc(-c3cccc(NC(=O)CN(C)Cc4ccccn4)c3)[nH]c2c1`, the IC50 on Neutrophil collagenase is more than 100 µM; on Collagenase 3 it was 93 µM; in test [1], more than 100 µM; in test [2] it was 72 µM.

Take `Cc1ccc2nc(-c3ccc([N+](=O)[O-])cc3)[nH]c2c1`: the IC50 was 23 µM at Neutrophil collagenase, 6.1 µM on Collagenase 3, 22 µM in test [1] and 6.5 µM in test [2].

Take `O=C(Nc1ccc(-c2nc3ccccc3[nH]2)cc1)c1ccc(Br)cc1`: the IC50 came out at 55 µM on Neutrophil collagenase, 10.9 µM on Collagenase 3, 41 µM in test [1] and 9.4 µM in test [2].

Take `Cc1cccc2nc(-c3cccc(NC(=O)CCCc4ccccc4)c3)[nH]c12`: the IC50 on Neutrophil collagenase was determined as 40.9 µM; on Collagenase 3 it was 91 µM; in test [1] it was 38.6 µM; in test [2], 60 µM.

With `Cc1ccc2nc(-c3cccc([N+](=O)[O-])c3)[nH]c2c1`, the IC50 at Neutrophil collagenase worked out at 27 µM; at Collagenase 3 it was 15.5 µM; in test [1] it was 36.6 µM; in test [2], 14 µM.

For `O=[N+]([O-])c1cccc(-c2nc3ccc(Br)cc3[nH]2)c1`, the IC50 on Neutrophil collagenase is more than 100 µM; at Collagenase 3, 47 µM; in test [1], more than 100 µM; in test [2], more than 100 µM.

Take `Nc1ccc(-c2nc3ccc(Br)cc3[nH]2)cc1`: the IC50 at Neutrophil collagenase is 26 µM; at Collagenase 3 it was 21 µM; in test [1] it was 21.7 µM; in test [2], 10 µM.

In the case of `O=[N+]([O-])c1ccc(-c2nc3ccccc3[nH]2)o1`, the IC50 amounted to 27 µM on Neutrophil collagenase, 33 µM at Collagenase 3, 32 µM in test [1] and 31 µM in test [2].

As for `Cc1ccc2nc(-c3ccc(NC(=O)c4ccc([N+](=O)[O-])cc4)cc3)[nH]c2c1`, the half-maximal inhibitory concentration (IC50) on Neutrophil collagenase amounted to 25.5 µM; at Collagenase 3, 1.8 µM; in test [1], 10.7 µM; in test [2], 3.3 µM.

`O=C(CCc1ccccc1)Nc1ccc(-c2nc3ccccc3[nH]2)cc1`: the concentration for half-maximal inhibition (IC50) on Neutrophil collagenase was 64 µM; on Collagenase 3, 15.2 µM; in test [1] it was 29 µM; in test [2], 19 µM.

Consider `O=C(O)c1ccc(-c2nc3ccc(Br)cc3[nH]2)cc1`, for which the IC50 at Neutrophil collagenase turned out to be 35 µM; on Collagenase 3, 43 µM; in test [1] it was 27 µM; in test [2], 31.5 µM.

As to `Cc1ccc2nc(-c3ccc([N+](=O)[O-])cc3)oc2c1`, the IC50 on Neutrophil collagenase amounted to 29 µM; on Collagenase 3, 9.4 µM; in test [1] it was 18 µM; in test [2] it was 9 µM.

In the case of `Brc1ccc2nc(-c3ccccc3)[nH]c2c1`, the IC50 (at Neutrophil collagenase; on Collagenase 3; in test [1]; in test [2]) was more than 100 µM in each case.

For `O=[N+]([O-])c1ccc(-c2nc3ccccc3[nH]2)cc1`, the IC50 at Neutrophil collagenase was 64 µM; at Collagenase 3, more than 100 µM; in test [1] it was 56.5 µM; in test [2] it was 82 µM.

Take `O=[N+]([O-])c1ccc(-c2nc3ccccc3s2)cc1`: the IC50 worked out at 10.5 µM on Neutrophil collagenase, 7.5 µM at Collagenase 3, 11.5 µM in test [1] and 6.5 µM in test [2].

Consider `Nc1ccc(-c2nc3ccccc3s2)cc1`, for which the IC50 was 88 µM on Neutrophil collagenase, more than 100 µM at Collagenase 3, 79 µM in test [1] and more than 100 µM in test [2].
